Results as given in ChEMBL document CHEMBL1142097, “EthA, a common activator of thiocarbamide-containing drugs acting on different mycobacterial targets” (Antimicrob Agents Chemother, 2007).
The source made the active and inactive calls. No cut-off for these calls is given here.

Columns and labels:
[1] = test system: Mycobacterium tuberculosis variant bovis; assay: Inhibition of mycolic acid synthesis in Mycobacterium bovis BCG str. Pasteur 1173P2 overexpressing ethA gene; format: functional
Summary of the method: (§1)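 Mid-log cultures in Sauton medium exposed to graded drug concentrations (μg/ml) for 16 h at 37°C, then pulsed with 1 μCi/ml [2-14C]acetate for 8 h at 37°C. Cells PBS-washed, hydrolysed with 15% tetrabutylammonium hydroxide at 100°C overnight, methylated with CH3I in CH2Cl2; fatty and mycolic acid methyl esters resolved by TLC and autoradiographed.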

[2] = test system: Mycobacterium tuberculosis variant bovis; assay: Inhibition of oleic acid synthesis in Mycobacterium bovis BCG str. Pasteur 1173P2 overexpressing ethA gene; format: functional; summary of the method: as §1

CC(C)CCSc1ccc(NC(=S)Nc2ccc(SCCC(C)C)cc2)cc1
Activity [1]: Active
Activity [2]: Active
